From ChEMBL document CHEMBL1144727, “Fragment based design of new H4 receptor-ligands with anti-inflammatory properties in vivo” (J Med Chem, 2008)
Calls of active or inactive are those of the source. No cut-off for these calls is given here.

Experiments:
Histamine H4 receptor = Histamine H4 receptor (Homo sapiens, UniProt Q9H3N8); assay: Displacement of [3H]histamine from human histamine H4 receptor expressed in HEK293T cells; format: cell-based, HEK-293T
Rattus norvegicus [1] = assay: Antiinflammatory activity in Wistar rat assessed as inhibition of carrageenan-induced paw edema at 30 mg/kg, sc after 2 hr; format: functional, organism-based; parameters: dose 30 mg/kg
Procedure, shortened: (§1)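 Male Wistar rats (180–200 g), fasted; paw inflammation induced by subplantar injection of 0.1 mL 1% carrageenan in carboxymethylcellulose into left hind paw. Compound or vehicle (DMSO solution, freshly prepared) given s.c. at 0.1 mL per 100 g immediately before carrageenan. Paw volume by plethysmometer before injection and at 2, 4, 6 h; edema as % increase over preinjection value (=100). n = 6 per group.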

Histamine H1 receptor [2] = target: T1, Histamine H1 receptor (Homo sapiens, UniProt P35367); assay: Displacement of [3H]mepyramine from human histamine H1 receptor expressed in NIH3T3 cells at 10 uM; format: cell-based
T1 sequence (P35367 whole entry): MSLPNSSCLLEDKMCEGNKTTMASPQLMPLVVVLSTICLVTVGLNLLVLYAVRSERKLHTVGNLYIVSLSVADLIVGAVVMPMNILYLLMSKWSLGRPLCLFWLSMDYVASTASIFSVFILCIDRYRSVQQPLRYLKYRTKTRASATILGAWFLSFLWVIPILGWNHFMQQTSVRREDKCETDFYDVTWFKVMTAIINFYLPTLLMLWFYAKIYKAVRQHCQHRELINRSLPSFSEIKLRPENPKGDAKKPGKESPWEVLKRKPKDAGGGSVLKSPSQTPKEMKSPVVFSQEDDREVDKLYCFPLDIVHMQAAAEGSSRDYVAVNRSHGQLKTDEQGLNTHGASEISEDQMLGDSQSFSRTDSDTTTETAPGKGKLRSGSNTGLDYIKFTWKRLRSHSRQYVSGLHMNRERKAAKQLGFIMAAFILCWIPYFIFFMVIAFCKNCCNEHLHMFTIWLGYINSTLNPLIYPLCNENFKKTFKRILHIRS
Procedure, shortened: (§2)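 Single-point radioligand displacement at the human receptor, performed externally, with ligand at 10 μM. Reported as % inhibition of radioligand binding, measured in duplicate.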

Histamine H1 receptor [3] = target: T1, Histamine H1 receptor; assay: Displacement of [3H]mepyramine from human histamine H1 receptor expressed in NIH3T3 cells; format: cell-based
[4] = target: Histamine H3 receptor (Homo sapiens) (UniProt Q9Y5N1); assay: Displacement of [3H]Nalpha-methyl-histamine from human histamine H3 receptor expressed in […] cells at 10 uM; format: cell-based; conditions: SK-N-MC; procedure, shortened: as §2
Sequence of Histamine H3 receptor (Homo sapiens) (Q9Y5N1 whole entry): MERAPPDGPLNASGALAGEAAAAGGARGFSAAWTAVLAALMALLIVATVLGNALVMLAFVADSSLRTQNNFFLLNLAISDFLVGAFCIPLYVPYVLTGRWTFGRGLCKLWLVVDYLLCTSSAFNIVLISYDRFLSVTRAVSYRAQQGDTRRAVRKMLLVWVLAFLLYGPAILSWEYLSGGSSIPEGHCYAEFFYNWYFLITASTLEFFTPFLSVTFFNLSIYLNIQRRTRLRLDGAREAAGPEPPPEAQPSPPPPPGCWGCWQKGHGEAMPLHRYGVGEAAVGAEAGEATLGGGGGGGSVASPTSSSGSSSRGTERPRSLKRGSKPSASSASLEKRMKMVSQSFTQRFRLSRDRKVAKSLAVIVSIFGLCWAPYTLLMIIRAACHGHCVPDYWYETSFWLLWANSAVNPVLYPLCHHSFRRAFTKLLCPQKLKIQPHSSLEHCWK

[5] = target: Histamine H2 receptor (Homo sapiens) (UniProt P25021); assay: Displacement of [3H]aminopotentidine from human histamine H2 receptor expressed in COS7 cells at 10 uM; format: cell-based; conditions: COS-7; procedure, shortened: as §2
Sequence of Histamine H2 receptor (Homo sapiens) (P25021 whole entry): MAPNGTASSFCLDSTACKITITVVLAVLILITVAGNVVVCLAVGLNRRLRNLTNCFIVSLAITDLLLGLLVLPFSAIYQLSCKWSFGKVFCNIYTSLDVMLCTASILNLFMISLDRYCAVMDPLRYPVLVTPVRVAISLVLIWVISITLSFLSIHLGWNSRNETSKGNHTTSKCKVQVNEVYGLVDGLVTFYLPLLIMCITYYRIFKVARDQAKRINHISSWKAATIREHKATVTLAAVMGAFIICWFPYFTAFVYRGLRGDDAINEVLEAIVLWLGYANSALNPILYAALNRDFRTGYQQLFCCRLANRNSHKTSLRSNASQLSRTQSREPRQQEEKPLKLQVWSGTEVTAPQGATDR

Rattus norvegicus [6] = assay: Antiinflammatory activity in Wistar rat assessed as inhibition of carrageenan-induced paw edema at 10 mg/kg, sc after 6 hrs; format: functional, organism-based; parameters: dose 10 mg/kg; procedure, shortened: as §1
Rattus norvegicus [7] = assay: Antiinflammatory activity in Wistar rat assessed as inhibition of carrageenan-induced paw edema at 10 mg/kg, sc after 2 hrs; format: functional, organism-based; parameters: dose 10 mg/kg; procedure, shortened: as §1

SMILES | Ki (Histamine H4 receptor) | other results
COc1nc2cc(Cl)c(Cl)cc2nc1N1CCN(C)CC1 | 57.5 nM | –
CN1CCN(c2nc3cc(Cl)ccc3[nH]c2=O)CC1 | 11.7 nM | –
CN1CCN(c2nc3ccccc3nc2OCc2ccc(Cl)cc2)CC1 | 2290 nM | –
CN(C)CCCOc1nc2ccccc2nc1N1CCN(C)CC1 | 3980 nM | –
CN1CCN(c2nc3cc(Cl)c(Cl)cc3nc2CCc2ccccc2)CC1 | 3980 nM | –
COc1nc2ccccc2nc1N1CCN(C)CC1 | 339 nM | –
CN1CCN(c2nc3ccccc3nc2-c2ccccc2)CC1 | 10200 nM | –
Cc1nc2ccccc2nc1N1CCN(C)CC1 | 200 nM | –
CN1CCN(c2nc3ccccc3nc2OCc2cccc(Cl)c2)CC1 | 269 nM | –
CN1CCN(c2ccc3ccccc3n2)CC1 | 6920 nM | –
CN1CCN(c2nccc3ccccc23)CC1 | 20400 nM | –
Cc1nc2cc(Cl)c(Cl)cc2nc1N1CCN(C)CC1 | 63.1 nM | –
CN1CCN(c2nc3cc(Cl)c(Cl)cc3[nH]c2=O)CC1 | 5.62 nM | inhibition (Histamine H1 receptor [2]): 7%; Activity (Rattus norvegicus [6]): Active; Activity (Rattus norvegicus [7]): Active; inhibition [4]: 64%; inhibition [5]: 42%
CN1CCN(c2nc3cc(Cl)c(Cl)cc3nc2Oc2ccccc2)CC1 | 1170 nM | –
CN1CCN(c2nc3ccccc3nc2OCc2ccccc2)CC1 | 295 nM | –
CN1CCN(c2cnc3ccccc3n2)CC1 | 891 nM | –
CN1CCN(c2ccc3cc(Cl)ccc3n2)CC1 | 589 nM | –
CN1CCN(c2nc3ccccc3nc2Cl)CC1 | 229 nM | –
CCOc1nc2ccccc2nc1N1CCN(C)CC1 | 229 nM | –
CN1CCN(c2nc3ccccc3[nH]c2=O)CC1 | 61.7 nM | –
CN1CCN(c2nc3ccccc3nc2Oc2cccnc2)CC1 | 1290 nM | –
CN1CCN(c2cnc3cc(Cl)ccc3n2)CC1 | 91.2 nM | –

Continued by falling Ki (Histamine H4 receptor), values first:

Ki (Histamine H4 receptor) | SMILES | other results
13200 nM | CN1CCN(c2nc3ccccc3nc2OC2CCCCC2)CC1 | –
7410 nM | CN1CCN(c2nc3ccccc3nc2NCc2ccccc2)CC1 | –
5750 nM | CC(C)COc1nc2ccccc2nc1N1CCN(C)CC1 | –
4370 nM | CN1CCN(c2nc3ccccc3nc2OCc2ccncc2)CC1 | –
2950 nM | CN1CCN(c2nc3ccccc3nc2OCc2cccnc2)CC1 | –
2950 nM | CN1CCN(c2nc3ccccc3nc2OCCCCc2ccccc2)CC1 | –
2690 nM | CCN1CCN(c2nc3ccccc3nc2Cc2ccccc2)CC1 | –
2510 nM | CN1CCN(c2nc3ccccc3nc2C(F)(F)F)CC1 | –
2340 nM | COc1ccc(Oc2nc3ccccc3nc2N2CCN(C)CC2)cc1 | –
2340 nM | CN1CCN(c2nc3ccccc3nc2Oc2ccc(Cl)cc2)CC1 | –
2190 nM | Cc1ccc(Oc2nc3ccccc3nc2N2CCN(C)CC2)cc1 | –
1700 nM | CN1CCN(c2nc3ccccc3nc2Oc2ccc(Cl)c(Cl)c2)CC1 | –
1580 nM | CN1CCN(c2nc3ccccc3nc2Oc2ccc(F)cc2)CC1 | –
1550 nM | CN1CCN(c2nc3ccccc3nc2Oc2cccc(N(C)C)c2)CC1 | –
1380 nM | Cc1ccc(COc2nc3ccccc3nc2N2CCN(C)CC2)cc1 | –
977 nM | CN1CCCN(c2nc3cc(Cl)ccc3[nH]c2=O)CC1 | –
708 nM | COc1ccc(COc2nc3ccccc3nc2N2CCN(C)CC2)cc1 | –
575 nM | Cc1cccc(Oc2nc3ccccc3nc2N2CCN(C)CC2)c1 | –
479 nM | CN1CCN(c2nc3ccccc3nc2OCCc2ccccc2)CC1 | –
468 nM | CN1CCN(c2nc3ccccc3nc2OCc2ccccn2)CC1 | –
363 nM | CN1CCN(c2nc3ccccc3nc2Sc2ccccc2)CC1 | –
324 nM | CN1CCN(c2nc3ccccc3nc2Oc2ccccc2)CC1 | –
39.8 nM | CN1CCN(c2nc3ccccc3nc2Cc2ccccc2)CC1 | Activity (Rattus norvegicus [1]): Active; inhibition (Histamine H1 receptor [2]): 86%; Ki (Histamine H1 receptor [3]): 741 nM; inhibition [4]: 26%; inhibition [5]: 62%
26.3 nM | COc1nc2cc(Cl)ccc2nc1N1CCN(C)CC1 | –
